Source: ChEMBL document CHEMBL1125123, “Antimalarial activity of new water-soluble dihydroartemisinin derivatives. 3. Aromatic amine analogues” (J Med Chem, 1990)
Converted amounts (≈) assume the structure as drawn.

Columns and labels:
[1] = system: Plasmodium falciparum; assay: Antimalarial activity against Plasmodium falciparum D6 Africa in human malaria; type: functional, organism-based
Procedure, shortened: (§1)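 Compounds dissolved in DMSO and 70% ethanol, then diluted in RPMI 1640 with 10% human plasma and tested over 1.56–100 × 10⁻⁹ M. Parasites at 0.5% parasitemia and 1% hematocrit were exposed to compound for 24 h before ³H-hypoxanthine was added. Uptake was read by scintillation counting, and IC50 was derived by nonlinear regression of concentration-response data.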

[2] = system: Plasmodium falciparum; assay: Antimalarial activity against Plasmodium falciparum W-2 Indochina in human malaria; type: functional, organism-based; procedure, shortened: as §1

| SMILES | IC50 [1] | IC50 [2] |
| --- | --- | --- |
| C[C@@H]1CC[C@H]2[C@](C)(Br)[C@@H](Nc3nccs3)O[C@@H]3O[C@@]4(C)CC[C@@H]1[C@]32OO4 | 0.91 ng/mL (≈ 2.04 nM) | 0.21 ng/mL (≈ 0.472 nM) |
| C[C@@H]1CC[C@H]2[C@](C)(Br)[C@@H](Nc3ccccn3)O[C@@H]3O[C@@]4(C)CC[C@@H]1[C@]32OO4 | 7.72 ng/mL (≈ 17.6 nM) | 1.19 ng/mL (≈ 2.71 nM) |
| C[C@@H]1CC[C@H]2[C@](C)(Br)[C@@H](Nc3cccc(F)c3)O[C@@H]3O[C@@]4(C)CC[C@@H]1[C@]32OO4 | 0.16 ng/mL (≈ 0.351 nM) | < 0.16 ng/mL |
| C[C@@H]1CC[C@H]2[C@](C)(Br)[C@@H](Nc3ncccn3)O[C@@H]3O[C@@]4(C)CC[C@@H]1[C@]32OO4 | 26 ng/mL (≈ 59 nM) | 5.56 ng/mL (≈ 12.6 nM) |
| C[C@@H]1CC[C@H]2[C@](C)(Br)[C@@H](Nc3ccccc3)O[C@@H]3O[C@@]4(C)CC[C@@H]1[C@]32OO4 | 3.42 ng/mL (≈ 7.8 nM) | 0.63 ng/mL (≈ 1.44 nM) |
| C[C@@H]1CC[C@H]2[C@@H](C)C(=O)O[C@@H]3O[C@@]4(C)CC[C@@H]1[C@]32OO4 [ARTEMISININ] | 0.56 ng/mL (≈ 1.98 nM) |  |
